We go through three compounds from ChEMBL document CHEMBL4402517, “Rational modification of Mannich base-type derivatives as novel antichagasic compounds: Synthesis, in vitro and in vivo evaluation” (Bioorg Med Chem, 2019).

Activity calls are given as the source filed them. The rule behind the calls is not given here.

Data set [1] can be described thus: Toxicity in BALB/c mouse infected with Trypanosoma cruzi MHOM/Pe/2011/Arequipa;DTU 5 bloodstream trypomastigote assessed as increase in serum alanine aminotransferase level in acute phase at 20 mg/kg/day, po administered for 5 consecutive days starting from day 8 post infection and measured at day 14 post infection by biochemical analysis relative to control. The class given is organism-based. The settings on record: in vivo. In short, it runs like this:
(§1)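 Female BALB/c mice (10–12 weeks, 14–20 g; groups of three) were infected i.p. with 5 × 10^5 Arequipa bloodstream trypomastigotes. Dosing was oral at 20 mg/kg/day for 5 days, from day 8 pi (acute) or day 70 pi (chronic), as a 2 mg/ml suspension in 5% DMSO/0.5% HPMC; controls received vehicle. Cyclophosphamide 200 mg/kg i.p. was given at day 80 pi. Serum was collected 2 days post-treatment and at necropsy by cardiac puncture and compared with infected untreated controls.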

Data set [2] deals with Trypanosoma cruzi. The data set can be described thus: Antitrypanosomal activity against Trypanosoma cruzi MHOM/Pe/2011/Arequipa;DTU 5 bloodstream trypomastigote infected in BALB/c mouse assessed as parasite-free adipose tissue in chronic phase at 20 mg/kg/day, po administered for 5 consecutive days starting from day 70 post infection followed by cyclophosphamide induced immunosuppression on day 80 post infection measured after day 100 post infection by PCR method relative to control. The class given is functional. A digest of the protocol:
(§2)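 Female BALB/c mice (10–12 weeks, three per group) were infected i.p. with 5 × 10^5 Arequipa bloodstream trypomastigotes. Dosing was oral, 20 mg/kg/day for 5 days, as a suspension in 5% DMSO/0.5% HPMC. Cyclophosphamide 200 mg/kg i.p. was given at day 80 pi. At necropsy (day 100) tissues were tested by PCR on the splice leader region (primers TC/TC1, 300 bp). Scored as x/3 mice positive.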

The test system of data set [3] is Trypanosoma cruzi. The data set can be described thus: Antitrypanosomal activity against Trypanosoma cruzi MHOM/Pe/2011/Arequipa;DTU 5 bloodstream trypomastigote infected in BALB/c mouse assessed as parasite-free spleen in acute phase at 20 mg/kg/day, po administered for 5 consecutive days starting from day 8 post infection followed by cyclophosphamide induced immunosuppression on day 80 post infection measured after day 100 post infection by PCR method relative to control. The data set is classed as functional. A digest of the protocol:
as §2

The test system of data set [4] is Trypanosoma cruzi. The data set can be described thus: Antitrypanosomal activity against Trypanosoma cruzi MHOM/Pe/2011/Arequipa;DTU 5 bloodstream trypomastigote infected in BALB/c mouse assessed as parasite-free heart in acute phase at 20 mg/kg/day, po administered for 5 consecutive days starting from day 8 post infection followed by cyclophosphamide induced immunosuppression on day 80 post infection measured after day 100 post infection by PCR method relative to control. The class given is functional. In short, it runs like this: as §2

The nature of data set [5]: Selectivity index, ratio of IC50 for African green monkey Vero cells to IC50 for Trypanosoma cruzi IRHOD/CO/2008/SN3;DTU 1. The data set is classed as toxicity. The settings on record: read-out: Selectivity Index. In short, it runs like this:
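SI = Vero IC50 / epimastigote IC50. Vero cells were grown in RPMI-1640 with 10% FBS, seeded at 0.8 × 10^4 cells/well, exposed to 10.0–200.0 µM for 72 h, then given MTT for 4 h. Epimastigotes were grown in MTL with 10% FBS at 28 °C, 5 × 10^5/mL, exposed to 6.3–50 µM for 48 h, then resazurin for 24 h (570/600 nm). IC50s came from nonlinear regression.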

Data set [6] relates to Trypanosoma cruzi. The data set can be described thus: Antitrypanosomal activity against Trypanosoma cruzi MHOM/Pe/2011/Arequipa;DTU 5 bloodstream trypomastigotes infected in BALB/c mouse assessed as parasite-free stomach in chronic phase at 20 mg/kg/day, po administered for 5 consecutive days starting from day 70 post infection followed by cyclophosphamide induced immunosuppression on day 80 post infection measured after day 100 post infection by PCR method relative to control. The class given is functional. A digest of the protocol: as §2

For data set [7], the system named is Trypanosoma cruzi. The data set can be described thus: Antitrypanosomal activity against Trypanosoma cruzi MHOM/Pe/2011/Arequipa;DTU 5 epimastigote assessed as effect on ethanol excretion at IC50 after 72 hrs by H NMR method relative to control. The data set is classed as functional, organism-based. In short, it runs like this: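 Cells were spun at 800 × g for 10 min and culture supernatants analysed by 1H NMR. Catabolite peaks were expressed as % variation versus untreated parasites.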

Data set [8] concerns Trypanosoma cruzi. The data set can be described thus: Antitrypanosomal activity against Trypanosoma cruzi TINF/CH/1956/Tulahuen;DTU 6 epimastigotes measured after 72 hrs by Neubauer hemocytometer. The data set is classed as functional, organism-based. The settings on record: TINF/CH/1956/Tulahuen;DTU 6, 72 h.
A short description of data set [9]: Selectivity index, ratio of IC50 for African green monkey Vero cells to IC50 for Trypanosoma cruzi TINF/CH/1956/Tulahuen;DTU 6 amastigote forms. The data set is classed as toxicity. The settings on record: read-out: Selectivity Index. In short, it runs like this: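 Vero cells (1 × 10^4/well) were infected with trypomastigotes at MOI 10:1 for 24 h and washed with PBS. They were then exposed to 3.1–50 µM for 72 h at 37 °C in 5% CO2, and amastigotes were counted after Giemsa staining. Triplicates in two determinations; nonlinear regression.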

The test system of data set [10] is Trypanosoma cruzi. The data set can be described thus: Trypanocidal activity against Trypanosoma cruzi TINF/CH/1956/Tulahuen;DTU 6 trypomastigote forms infected in BALB/c albino mouse measured after 24 hrs by Neubauer chamber method. The settings on record: TINF/CH/1956/Tulahuen;DTU 6, 24 h.
Data set [11] concerns Trypanosoma cruzi. The data set can be described thus: Antitrypanosomal activity against Trypanosoma cruzi MHOM/Pe/2011/Arequipa;DTU 5 bloodstream trypomastigote infected in BALB/c mouse assessed as parasite-free spleen in chronic phase at 20 mg/kg/day, po administered for 5 consecutive days starting from day 70 post infection followed by cyclophosphamide induced immunosuppression on day 80 post infection measured after day 100 post infection by PCR method relative to control. The class given is functional. In short, it runs like this: as §2

Data set [12] can be described thus: Toxicity in BALB/c mouse infected with Trypanosoma cruzi MHOM/Pe/2011/Arequipa;DTU 5 bloodstream trypomastigote assessed as decrease in serum lactate dehydrogenase level in acute phase at 20 mg/kg/day,po administered for 5 consecutive days starting from day 8 post infection and measured at day 14 post infection by biochemical analysis relative to control. The data set is classed as organism-based. The settings on record: in vivo. More on the design: scale not given: the % may be the effect or the level left. A digest of the protocol:
as §1

The subject of data set [13] is Trypanosoma cruzi. The data set can be described thus: Antitrypanosomal activity against Trypanosoma cruzi MHOM/Pe/2011/Arequipa;DTU 5 bloodstream trypomastigote infected in BALB/c mouse assessed as parasite-free brain in chronic phase at 20 mg/kg/day, po administered for 5 consecutive days starting from day 70 post infection followed by cyclophosphamide induced immunosuppression on day 80 post infection measured after day 100 post infection by PCR method relative to control. The class given is functional. In short, it runs like this:
as §2

Data set [14] has as its system Trypanosoma cruzi. The data set can be described thus: Antitrypanosomal activity against Trypanosoma cruzi MHOM/Pe/2011/Arequipa;DTU 5 bloodstream trypomastigote infected in BALB/c mouse assessed as parasite-free brain in acute phase at 20 mg/kg/day, po administered for 5 consecutive days starting from day 8 post infection followed by cyclophosphamide induced immunosuppression on day 80 post infection measured after day 100 post infection by PCR method relative to control. The data set is classed as functional. A digest of the protocol: as §2

Data set [15] relates to Trypanosoma cruzi. The data set can be described thus: Antitrypanosomal activity against Trypanosoma cruzi IRHOD/CO/2008/SN3;DTU 1 epimastigotes measured after 72 hrs by Neubauer hemocytometer. The data set is classed as functional, organism-based. The settings on record: IRHOD/CO/2008/SN3;DTU 1, 72 h.
Data set [16] has as its system Trypanosoma cruzi. The data set can be described thus: Antitrypanosomal activity against bloodstream trypomastigote stage of Trypanosoma cruzi MHOM/Pe/2011/Arequipa; DTU 5 isolated from parasite infected BALB/c Albino mouse cardiac cells after 24 hrs by Neubauer chamber based cell counting method. The class given is functional, organism-based. The settings on record: DTU 5, 24 h. A digest of the protocol: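 Bloodstream trypomastigotes were taken by cardiac puncture from infected BALB/c mice and diluted in RPMI + 10% heat-inactivated FBS. At 2 × 10^6/mL they were exposed to 3.1–50.0 µM (lower where needed) for 24 h at 37 °C, 5% CO2, and counted in a Neubauer chamber. Triplicates, at least three experiments; IC50 by nonlinear regression.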

Usually IC50 stands for the midpoint of a concentration-inhibition curve. For the compound `O=C(CCN1CCN(c2ccc(C(F)(F)F)cc2)CC1)c1ccc(O)cc1`, the Activity in data set [1] is given as more than 40%; with Trypanosoma cruzi [2], 50%; in the data set with Trypanosoma cruzi [3], 13%; in the data set on Trypanosoma cruzi [4] it was 13%; with Trypanosoma cruzi [6], 50%; in the data set with Trypanosoma cruzi [11] it was 50%. Moreover, the Activity result in data set [12] is given as “<= 20%”; in the data set with Trypanosoma cruzi [13] it was 50%; with Trypanosoma cruzi [14], 13%. Besides, the selectivity ratio worked out at 8.5 in data set [5] and 27.4 in data set [9]. The outcome with Trypanosoma cruzi [7] was Active. Also, the IC50 in the data set on Trypanosoma cruzi [8] amounted to 14.8 µM; in the data set on Trypanosoma cruzi [10], 2.3 µM; in the data set with Trypanosoma cruzi [15], 12.6 µM; in the data set with Trypanosoma cruzi [16], 0.9 µM.
In the case of `O=C(Cn1ccnc1[N+](=O)[O-])NCc1ccccc1` [BENZNIDAZOLE], the Activity in data set [1] is recorded as more than 40%; with Trypanosoma cruzi [2] it was 38%; with Trypanosoma cruzi [3], 25%; in the data set on Trypanosoma cruzi [4], 25%; with Trypanosoma cruzi [6] it was 38%; in the data set on Trypanosoma cruzi [11] it was 38%. Also, the Activity entry in [12] is reported as “<= 10%”; with Trypanosoma cruzi [13], 38%; in the data set with Trypanosoma cruzi [14] it was 25%. The selectivity ratio is more than 13.1 in [5] and more than 51.7 in data set [9]. Besides, the result in the data set with Trypanosoma cruzi [7] was Active. For the same compound, the IC50 in the data set on Trypanosoma cruzi [8] turned out to be 25.3 µM; with Trypanosoma cruzi [10], 6.7 µM; in the data set with Trypanosoma cruzi [15], 15.3 µM; in the data set on Trypanosoma cruzi [16], 6.2 µM.
Take `O=C(CCN1CCN(c2ccc(Cl)cc2)CC1)c1ccc(O)cc1`: the Activity in data set [1] is more than 40%; in the data set with Trypanosoma cruzi [2], 63%; in the data set with Trypanosoma cruzi [3], 50%; with Trypanosoma cruzi [4], 50%; in the data set with Trypanosoma cruzi [6], 63%; with Trypanosoma cruzi [11], 63%. For the same compound, the results for the Activity entry (in data set [12]; in the data set on Trypanosoma cruzi [13]; in the data set on Trypanosoma cruzi [14]) were “<= 20%”, 63% and 50%, respectively. Moreover, the selectivity ratio in data set [5] came out at 8.6; in [9], 34.5. Besides, the result in the data set on Trypanosoma cruzi [7] was Active. For the same compound, the IC50 was determined as 10.6 µM in the data set with Trypanosoma cruzi [8], 2.1 µM with Trypanosoma cruzi [10], 12.1 µM with Trypanosoma cruzi [15] and 0.7 µM in the data set with Trypanosoma cruzi [16].
